Measured values: PubChem BioAssay AID1217 (Sanford-Burnham Center for Chemical Genomics, 2008)
About 1,300 (0.68%) of roughly 190,000 compounds were called active. The entries come from a sample that favours actives as a whole. Unmarked numbers belong to inactive results.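 Rule for the calls: active = primary screen inhibition at 20 µM above a set limit (cut at about 50% in these data); inactive = the rest.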

tested on: diaphorase (Clostridium kluyveri); test: diaphorase inhibitors and chemical oxidizers, primary screen, counter-screen for diaphorase-coupled primary assays, biochemical, uHTS, resorufin fluorescence (AID 1217);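 note: plate controls were DMSO with full reaction for no effect and wells lacking NADH for full effect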; conditions: diaphorase resazurin-to-resorufin fluorescence, NADH, 16 min; at 20 µM; active compounds read high; bacterial (C. kluyveri) enzyme, not human
Method in brief: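 System: Bacterial diaphorase enzyme (C. kluyveri) | Incubation: 16-min room-temperature incubation before reading | Benchmarks: No-NADH positive control and DMSO neutral control | Measured by: Resorufin fluorescence 544/590 nm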

SMILES	inhibition
Cc1cc(Oc2ccccc2)nc(N2CCOCC2)n1	8.4%
CCOC(=O)N1CCN(C(c2cccnc2)c2ccc3cccnc3c2O)CC1 (stereo unspecified)	48.3%
Cc1ccnc(N2CCC(C(=O)NC3CCCCCC3)CC2)n1	0.8%
CCn1c(O)c(N=NC2=NC(=O)CS2)c2cc(C)ccc21	86.4% (active)
N#CC1=C(N)Oc2[nH]c(=S)[nH]c(=O)c2C12C(=O)Nc1ccccc12 (stereo unspecified)	25.5%
O=C(CCn1ccc([N+](=O)[O-])n1)Nc1nccs1	9.2%
Oc1ccc(/C=N/Nc2ccc(C(F)(F)F)cn2)cc1O	53.7% (active)
C=CCOc1c(CNn2cn[nH]c2=S)cccc1OC	39.3%
Cn1ncc2c(NNC(=O)Cc3cccc4ccccc34)ncnc21	8.6%
COc1ccc(C[C@H]2CN3C(=NC[C@H]3C)N2CCNC(=O)CCC2CCCCC2)cc1	0.9%
Cc1[nH]n(-c2ccc(Cl)cc2)c(=O)c1/C=N/n1c(C)nc2ccccc2c1=O	-6.7%
Cc1ccc(S(=O)(=O)N(C)C)cc1NC(=O)/C=C/c1cccs1	15.5%
CCn1c(=O)cc(O)c2ccccc21	8.6%
Cc1ccc(-c2n[nH]c(=S)n2/N=C/c2cc3c(cc2[N+](=O)[O-])OCO3)cc1	69.3% (active)
COc1ccc(-c2[nH]ncc2/C=N/NC(=O)c2cc(Br)ccc2O)c(OC)c1	8.8%
C=CCN1C(=O)C(O)(CC(=O)c2ccc(Cl)cc2)c2ccccc21 (stereo unspecified)	20%
Brc1ccc(CSc2ccc(-c3ccco3)nn2)cc1	6.5%
O=C(CO/N=C/c1ccc(OC(F)F)cc1)NCc1ccc(F)cc1	9.6%
O=C(O)c1cccc(S(=O)(=O)Nc2ccc(O)cc2Sc2nc3ccccc3s2)c1	7.5%
c1ccc(-c2nnc3n2NC(c2ccc4c(c2)OCO4)S3)cc1 (stereo unspecified)	50% (active)
C#Cc1ccc([C@@H]2C=C(C(=O)O)O[C@H](OCCCCO)C2)cc1	15%
CCN1CCN(C(c2cccnc2)c2cc(Cl)c3cccnc3c2O)CC1 (stereo unspecified)	54.7% (active)
CN(Cc1cc2cc(F)ccc2[nH]1)Cc1nc(-c2cnccn2)no1	15.3%

SMILES	inhibition
Cc1cccc(C)c1NC(=O)CSc1nnc(-c2ccccc2)n1Cc1ccc2c(c1)OCO2	-6.5%
O=C(Oc1cccc(NC2=NS(=O)(=O)c3ccccc32)c1)c1ccncc1	50.9% (active)
CCCCCCCNc1nc(Cl)nc(NCCO)n1	-16.1%
Cc1cccc(NC(=O)c2sc3nc4c(c(-c5ccco5)c3c2N)CCC4)c1	61.2% (active)
CCN(CC)S(=O)(=O)c1cccc(-c2n[nH]c(=S)n2/N=C/c2ccc(C(=O)OC)cc2)c1	66.5% (active)
Cc1ccnc(Nc2nc3ccccc3s2)n1	-16.3%
CCC1CCCCN1C(=O)CSc1nc2c(c(=O)n(C)c(=O)n2C)n1C (stereo unspecified)	6.8%
CCn1c(O)c(N=NC(=O)c2cccc(S(=O)(=O)N3CCCCC3)c2)c2ccccc21	29.2%
N#C/C(=C\C1=C(N2CCOCC2)C(=C\c2ccccc2)/CC1)C(=O)Nc1ccccc1F	28.4%
S=C(NCC1CCCO1)N1CCN(c2ccc(Cl)c(Cl)c2)CC1 (stereo unspecified)	21.1%
Cc1cc(=O)[nH]c(=S)[nH]1	5.9%
COc1cc(CNCCN(C)C)ccc1OCc1c(F)cccc1Cl	3.9%
COc1ccccc1C1=Nc2cccc3cccc(c23)N1	63.5% (active)
Cc1ccc(SCC(=O)c2sc(-c3ccccc3)nc2C)cc1	20.1%
CC(=O)c1c(-c2ccccc2)c2ccccc2[nH]c1=O	17.9%
CN1CCN(C(=O)C2=C[C@H](c3ccc4c(c3)OCO4)C[C@H](OCc3ccc(CO)cc3)O2)CC1	5.9%
CC(C)N1CCC(N2CCN(Cc3cccnc3)CC2CCO)CC1 (stereo unspecified)	-0.8%
Cc1cc(C)c2c(n1)sc1c(=O)n(-c3ccccc3)c(=O)[nH]c12	59.3% (active)
Cc1cccc(C(=O)NNC(=O)c2cccc([N+](=O)[O-])c2)c1	10.9%
CC1=C/C(=N\OS(=O)(=O)c2ccccc2)C=CC1=O	71.4% (active)
COc1ccc(OC)c(C(c2nnnn2C(C)(C)C)N2CCc3ccccc3C2)c1 (stereo unspecified)	29.8%
CCOc1ccc(CN2CCCN(C)CC2)cc1	76.8% (active)
OC(C#CCN1CCOCC1)(c1ccccc1)C1CCCCC1 (stereo unspecified)	-10.7%

SMILES	inhibition
CCOc1cccc(C(=O)Nc2cccnc2)c1	-6.7%
COCCN(CCOC)S(=O)(=O)c1ccc(/C(O)=C(\C#N)c2nc3ccccc3[nH]2)cc1	5.6%
CC(C)Oc1ccc(CC(=O)NNC(=S)Nc2ccc(Br)cc2)cc1	-0.6%
CC1CCC2(CC1)NC(=O)N(Cc1nnc(-c3cccs3)o1)C2=O (stereo unspecified)	8.2%
Cc1c(Cl)cccc1NC(=O)CSc1ccc(-c2cccnc2)nn1	-1.3%
CN(C)CCN=c1cc(-c2ccccc2)oc2ccc(Cl)cc12	-1.4%
Cc1ccc(NS(=O)(=O)c2ccc(C)c(NC(=O)COc3ccc4ccccc4c3)c2)c(C)c1	30.9%
CCc1ccc(NC(=O)Cn2nc(C)c([N+](=O)[O-])c2C)cc1	12.1%
CCN(CC)C(=O)Cn1cc(S(=O)(=O)CC(=O)NCc2ccc3c(c2)OCO3)c2ccccc21	10.1%
CCc1cccc(NC(=O)CCNS(=O)(=O)c2cccc3nonc23)c1	6.4%
CN(C)NC(=O)C(NC(=O)c1ccc(N)cc1)C12CC3CC(CC(C3)C1)C2 (stereo unspecified)	4.7%
CC(C)c1ccc(/C=C/C(=O)NNC(=O)c2cccnc2)cc1	6.9%
CCCCN(C)C(=O)c1ccc2c(c1)N(CC)C(=O)c1ccccc1S2(=O)=O	4.6%
COc1cccc(-c2ccc(C#N)c(SCC(=O)NCCc3ccc(Cl)cc3)n2)c1	7%
COc1ccc(N(C(=O)c2ccc(C)cc2)S(=O)(=O)c2cccs2)cc1	18.3%
N/C(=N\OC(=O)Cc1ccccc1[N+](=O)[O-])c1ccc(Br)cc1	23.2%
CN(c1ccc(C(=O)NCc2ccccn2)cc1)S(C)(=O)=O	5.3%
CC1=CC(C)(C)N(C(=O)CSc2nnc(-c3ccccc3)o2)c2ccc(C)cc21	6.9%
O=C(OCc1cc(Cl)ccc1OC(F)F)c1cccnc1	10.6%
O=C(O)/C=C/c1cn(Cc2ccccc2)nc1-c1cccs1	9.8%
O=c1c(-c2ccccc2)coc2cc(O)ccc12	-8.4%
Cc1cc(C(=O)N/N=C/c2ccc(N3CCOCC3)cc2)c(C)o1	-7.7%
N#C/C=C(/c1ccc(F)cc1)N1CCOCC1	20.9%

SMILES	inhibition
Cc1cc(C)nc(-n2nc(C)cc2NC(=O)c2ccc(F)cc2F)n1	3.4%
CC(=O)n1cc([C@H]2C=C(C(=O)N3CCOCC3)O[C@@H](OCc3ccc(CO)cc3)C2)c2ccccc21	-0.6%
COc1ccc(CS(=O)/C(Cl)=C(/Cl)C(=O)Nc2ccc(OC)nc2)cc1 (stereo unspecified)	1%
CCOc1ccc(-n2c(O)c(/C=N/Nc3nnc(C)c(=O)[nH]3)c3ccccc3c2=O)cc1	89.8% (active)
Cc1csc(SCC(=O)Nc2sccc2C#N)n1	-2.4%
CCN(CC)c1ccc2cc(C(=O)O)c(=O)oc2c1	11.2%
COc1cc(N/C=C2\CC(=O)NC(C)=C2C#N)cc(OC)c1OC	51.1% (active)
Cc1ccc2[nH]c(=O)c(CN3CCCCC3)c(-c3ccccc3)c2c1	68.3% (active)
CCOC(=O)C1=NOC(Cn2cc(C(C)=O)c(=O)[nH]c2=O)C1 (stereo unspecified)	2.6%
COc1ccc(NC(=S)NCCN2CCC(C)CC2)cc1	-1.3%
OC(COCc1ccco1)CN1CCN(c2ccccc2)CC1 (stereo unspecified)	3.1%
Cc1cc(C)c(C#N)c(SCc2[nH]nc3c2C(c2ccccc2)C(C#N)=C(N)O3)n1 (stereo unspecified)	53% (active)
CCNc1ccc(C(=O)OCC(=O)N2c3ccccc3NC(=O)C2(C)C)cc1[N+](=O)[O-]	19.8%
Cc1nc(-c2ccc(Cl)cc2)sc1C(=O)CBr	52.6% (active)
C=CCNC(=S)NNC(=O)COc1c(Cl)cc(Cl)cc1Cl	10.5%
CC1CC1C(=O)OCC(=O)c1c(N)n(C)c(=O)n(C)c1=O (stereo unspecified)	-19.7%
COc1cc2c(cc1OC)C(=O)NCC(C)(C)O2	-1.5%
CCOc1cc(/C=N/NC(=O)c2ccc(CSc3nncn3C)cc2)ccc1OCC(=O)N1CCOCC1	-14%
CCn1cc(C(=O)N2CCN(Cc3ccc4c(c3)OCO4)CC2)c2cc(OC)c(OC)cc2c1=O	10.4%
COc1cc2sc(C)nc2cc1C	6%
COc1ccc(C=Nc2cccc3ncccc23)cc1	39.7%
c1ccc(-c2cc3c(NCC4COc5ccccc5O4)ncnc3s2)cc1 (stereo unspecified)	14.4%
